Measured values from ChEMBL document CHEMBL1124002, “Antiallergy agents. 1. Substituted 1,8-naphthyridin-2(1H)-ones as inhibitors of SRS-A release” (J Med Chem, 1988).
The source made the active and inactive calls. The calls are words filed in the database; no cut-off is given here.

Columns and labels:
Cavia porcellus [1] = species: Cavia porcellus; test: Percent inhibition of SRS-A release in vitro at a dose of 10 uM in guinea pig; format: functional
Outline: (§1)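 Male Hartley guinea pigs were sensitized with ovalbumin (5 mg ip + 5 mg sc on day 1, 5 mg ip on day 4). About 400 mg chopped lung was preincubated with compound for 12 min at 37 °C in Tyrode's with 10 mM cysteine, then challenged with 20 μg/mL ovalbumin (final) for 0.25 h. SRS-A in ethanol-extracted supernatant was bioassayed on mepyramine-treated ileum against a rat SRS-A standard. Results are % inhibition versus vehicle, from 3-4 lungs.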

Cavia porcellus [2] = test: Percent inhibition of bronchospasm in vivo at a dose of 12.5 mg/kg in guinea pig; format: functional; settings: Bronchiole
Outline: (§2)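 Guinea pigs were sensitized with ovalbumin and used 3-4 weeks later. They were fasted and anesthetized with dialurethane ip. Compounds were given orally 2 h before challenge. Propranolol 1 mg/kg, indomethacin 5 mg/kg and mepyramine 2 mg/kg were given iv 15 min before a 0.5 min aerosol of 0.5% ovalbumin through the tracheal cannula. The rise in inflation pressure measured bronchoconstriction. Results are % inhibition, 4-5 animals per group.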

Cavia porcellus [3] = test: Percent inhibition of bronchospasm in vivo at a dose of 25 mg/kg in guinea pig; format: functional; settings: Bronchiole; outline: as §2
Cavia porcellus [4] = test: Percent inhibition of bronchospasm, when administered orally at a dose of 160 mg/kg to guinea pig; format: functional; settings: Bronchiole, route oral
Outline: (§3)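 Male Hartley guinea pigs were sensitized with ovalbumin (5 mg ip plus 5 mg sc on day 1, 5 mg ip on day 4) and used 3-4 weeks later, fasted overnight and given dialurethane ip. They were dosed orally 2 h before challenge and given iv propranolol 1 mg/kg, indomethacin 5 mg/kg and mepyramine 2 mg/kg. Fifteen minutes later, 0.5% ovalbumin aerosol was delivered for 0.5 min via tracheal cannula. Read-out was increased inflation pressure, as mean % inhibition from 4-5 animals.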

Cavia porcellus [5] = test: Percent inhibition of bronchospasm, when administered orally at a dose of 18 mg/kg in guinea pig; format: functional; settings: Bronchiole, route oral; outline: as §3
Cavia porcellus [6] = test: Percent inhibition of bronchospasm, when administered orally at a dose of 53 mg/kg in guinea pig; format: functional; settings: Bronchiole, route oral; outline: as §3
Cavia porcellus [7] = species: Cavia porcellus; test: Compound was tested for th inhibition of SRS-A production in guinea pig lung; format: functional
Outline: (§4)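 Antigen-challenged lung fragments from sensitized guinea pigs were treated with 10 μM test agent or DMSO vehicle 12 min before challenge. Tyrode's contained 10 mM cysteine and 10 μM indomethacin. SRS-A in ethanol extracts was bioassayed on guinea pig ileum and given as units/g, mean ± SEM of 4 lungs. A paired t test compared treatment with vehicle.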

Cavia porcellus [8] = species: Cavia porcellus; test: Inhibitory activity against SRS-A release in guinea pig; 0.7-2 uM; format: functional; outline: as §1
Cavia porcellus [9] = test: Effective oral dose required to inhibit bronchospasm in guinea pig; 1.3-7.6 mg/kg; format: functional; settings: Bronchiole; outline: as §2
Cavia porcellus [10] = species: Cavia porcellus; test: Production of LTD4 in guinea pig lung; format: functional
Outline: (§5)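 Lung fragments pooled from four sensitized guinea pigs were challenged in 0.4 g aliquots with antigen, with 10 μM test agent or DMSO vehicle added 12 min before challenge. Tyrode's held 10 mM cysteine and 10 μM indomethacin. Ethanol extracts were pooled, solvent-partitioned and run on reverse-phase HPLC with UV 280 nm. LTD4 was quantified against an LTC4 standard curve (10-200 pmol) as pmol/g.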

Cavia porcellus [11] = species: Cavia porcellus; test: Production of SRS-A in guinea pig lung; format: functional; outline: as §4
Mus musculus = species: Mus musculus; test: Compound was tested in vitro in cloned murine mast cell (MC-9) for the inhibition of production of leukotriene products at 50 uM concentration; No inhibition; format: functional
Rattus norvegicus = species: Rattus norvegicus; test: Compound was tested in vitro in rat polymorphonuclear leucocyte for the inhibition of production of leukotriene products at 50 uM concentration; No inhibition; format: functional
Cavia porcellus [12] = species: Cavia porcellus; test: Compound was tested for th inhibition of LTD4 production in guinea pig lung; format: functional; outline: as §5
Cavia porcellus [13] = species: Cavia porcellus; test: Percent inhibition of SRS-A release in vitro at a dose of 3 uM in guinea pig; format: functional; outline: as §1
Cavia porcellus [14] = test: Percent inhibition of bronchospasm in vivo at oral dose of 25 mg/kg in guinea pig

For `CCCCc1c(O)c2cccnc2n(-c2ccc(F)cc2)c1=O`, the inhibition at 10 µM (Cavia porcellus [1]) was 95% and the inhibition in vivo at 12.5 mg/kg (Cavia porcellus [2]) was 0%.
For `C=CCc1c(O)c2cccnc2n(-c2cccc(OC)c2)c1=O`, the inhibition at 10 µM (Cavia porcellus [1]) was 56% and the inhibition in vivo at 25 mg/kg (Cavia porcellus [3]) was 46%.
`O=c1c(CCc2ccccn2)c(O)c2cccnc2n1-c1ccccc1` was tested, and the inhibition at 10 µM (Cavia porcellus [1]) was 58% and the inhibition in vivo at 12.5 mg/kg (Cavia porcellus [2]) was 5%.
Molecule `Cn1c(=O)c2[nH]cnc2n(C)c1=O` [AMINOPHYLLINE] has an inhibition in vivo at 160 mg/kg (Cavia porcellus [4]) of 81%, an inhibition in vivo at 18 mg/kg (Cavia porcellus [5]) of 21% and an inhibition in vivo at 53 mg/kg (Cavia porcellus [6]) of 55%.
`CC(C)=CCc1c(O)c2nccnc2n(-c2ccccc2)c1=O` showed an inhibition at 10 µM (Cavia porcellus [1]) of 69% and an inhibition in vivo at 25 mg/kg (Cavia porcellus [3]) of 10%.
In the case of `CCCCc1c(OCCO)c2cccnc2n(-c2ccccc2)c1=O`, the inhibition at 10 µM (Cavia porcellus [1]) is reported as 86% and the inhibition in vivo at 25 mg/kg (Cavia porcellus [3]) is reported as 64%.
`CCCCc1c(O)c2cccnc2n(-c2ccc(O)c(C(=O)OCC)c2)c1=O` showed an inhibition at 10 µM (Cavia porcellus [1]) of 65% and an inhibition in vivo at 12.5 mg/kg (Cavia porcellus [2]) of 0%.
Molecule `CCCCc1c(O)c2cccnc2n(-c2ccc(OCc3ccccc3)cc2)c1=O` has an inhibition at 10 µM (Cavia porcellus [1]) of 50% and an inhibition in vivo at 25 mg/kg (Cavia porcellus [3]) of 0%.
With `CCc1c(O)c2cccnc2n(-c2ccccc2)c1=O` the inhibition at 10 µM (Cavia porcellus [1]) was 74% and the inhibition in vivo at 12.5 mg/kg (Cavia porcellus [2]) was 44%.
`C=CCc1c(OC(C)=O)c2cccnc2n(-c2ccc(OC)cc2)c1=O` gave an inhibition at 10 µM (Cavia porcellus [1]) of 52% and an inhibition in vivo at 25 mg/kg (Cavia porcellus [3]) of 42%.
In the case of `CC1(CCc2c(O)c3cccnc3n(-c3ccccc3)c2=O)OCCO1`, the inhibition at 10 µM (Cavia porcellus [1]) is reported as 52% and the inhibition in vivo at 25 mg/kg (Cavia porcellus [3]) is reported as 0%.
For `CCCCc1c(O)c2nccnc2n(-c2ccccc2)c1=O`, the inhibition at 10 µM (Cavia porcellus [1]) was 75% and the inhibition in vivo at 25 mg/kg (Cavia porcellus [3]) was 36%.
`O=c1c(C2CCCCC2)c(O)c2cccnc2n1-c1ccccc1` was tested, and the inhibition at 10 µM (Cavia porcellus [1]) was 66% and the inhibition in vivo at 25 mg/kg (Cavia porcellus [3]) was 45%.
`CCCCc1c(O)c2cncnc2n(-c2ccccc2)c1=O` showed an inhibition at 10 µM (Cavia porcellus [1]) of 9%.
With `C=CCc1c(OC(C)=O)c2cccnc2n(-c2ccccc2)c1=O` the Inhibition (Cavia porcellus [7]) was 69%, the IC50 (Cavia porcellus [8]) was 1.1 µM and the ED50 (Cavia porcellus [9]) was 2.9 mg/kg. It also gave an LTD4 production at 10 µM (Cavia porcellus [10]) of 25 pmol/g, an SRS-A release at 10 µM (Cavia porcellus [11]) of 9.3 units/g and an inhibition at 10 µM (Cavia porcellus [1]) of 73%. For the same molecule, the inhibition in vivo at 12.5 mg/kg (Cavia porcellus [2]) was 84%, the Activity (Mus musculus) was “inactive” and the Activity (Rattus norvegicus) was “inactive”. The Inhibition (Cavia porcellus [12]) was 70%.
Molecule `CC(=O)Oc1c(CCC2CCCCN2C)c(=O)n(-c2ccccc2)c2ncccc12` (stereo unspecified) has an inhibition at 10 µM (Cavia porcellus [1]) of 19%.
`CCCCc1c(O)c2cc3c(nc2n(-c2ccccc2)c1=O)CCC3` was tested, and the inhibition at 10 µM (Cavia porcellus [1]) was 22%.
Molecule `CCCCc1c(OCCN(C)C)c2cccnc2n(-c2ccccc2)c1=O` has an inhibition at 10 µM (Cavia porcellus [1]) of 0%, an inhibition in vivo at 12.5 mg/kg (Cavia porcellus [2]) of 13% and an inhibition in vivo at 25 mg/kg (Cavia porcellus [3]) of 84%.
Molecule `CCCCc1c(OC(C)=O)c2cccnc2n(-c2ccc(F)cc2)c1=O` has an inhibition at 10 µM (Cavia porcellus [1]) of 77% and an inhibition in vivo at 12.5 mg/kg (Cavia porcellus [2]) of 34%.
Work on `CCCCCCn1c(=O)c(CCCC)c(O)c2cccnc21` yielded an inhibition at 10 µM (Cavia porcellus [1]) of 63% and an inhibition in vivo at 25 mg/kg (Cavia porcellus [3]) of 15%.
Molecule `C=CCc1c(OC(C)=O)c2cccnc2n(-c2ccc(OCc3ccccc3)cc2)c1=O` has an inhibition at 3 µM (Cavia porcellus [13]) of 23%.
In the case of `CCCCc1c(O)c2c(n(-c3ccccc3)c1=O)NCCC2`, the inhibition at 10 µM (Cavia porcellus [1]) is reported as 51% and the inhibition in vivo at 25 mg/kg (Cavia porcellus [3]) is reported as 17%.
In the case of `C=CCc1c(O)c2cccnc2n(-c2ccc(OC)cc2)c1=O`, the inhibition at 10 µM (Cavia porcellus [1]) is reported as 3%.
`O=c1c(-c2ccccn2)c(O)c2cccnc2n1-c1ccccc1` gave an inhibition at 10 µM (Cavia porcellus [1]) of 84% and an inhibition in vivo at 12.5 mg/kg (Cavia porcellus [2]) of 42%.
Work on `C=CCc1c(O)c2cccnc2n(-c2ccccc2)c1=O` yielded an inhibition at 10 µM (Cavia porcellus [1]) of 81% and an Inhibition (Cavia porcellus [14]) of 85%.
`C=CCc1c(OC(C)=O)c2cccnc2n(-c2ccccc2OC)c1=O` gave an inhibition at 10 µM (Cavia porcellus [1]) of 35%.
